# H69AR inhibit: proliferation blockers of H69AR lung cancer cells, primary screen, cell-based, human, 86K library; H69AR lung tumor viability, ATP luminescence, 72 h; stronger effect = lower value; viability, % at 10 µM; 85,000 compounds, 6% hits; AID 598, 2007;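 active = viability at or below 40%; inactive = viability above 40%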;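 also: multidrug resistant small cell line overexpressing MRP-1 efflux transporter; 100% = mean luminescence of untreated control wells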
# Lung fibro prol: antiproliferative effect on LL 47 fibroblasts – human, LL 47 cells, CellTiter-Glo luminescence, primary screen; 85,000 compounds, 1.1% hits; viability, % at 10 µM; LL 47 human lung fibroblast viability, ATP luminescence; stronger effect = lower value;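 active = viability at or below 50% in the single dose screen; inactive = viability above 50%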;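 also: compound exposure lasted 72 h before the ATP readout; 100% = median luminescence of untreated cell-only wells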
#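 Signal: luminescent ATP detection, CellTiter-Glo; assay system: LL 47 human lung fibroblasts; input: 1,150 cells/well; incubation: overnight cell rest, 72 h compound treatment at 37 °C; measure: % viability versus median cells-only luminescence; medium: IMEM growth medium with 15% fetal bovine serum; dosing: compound addition at 0.1% DMSO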
# HUVEC inhibit: inhibitors of HUVEC proliferation, primary screen, cell-based, 384-well; CellTiter-Glo luminescence, 72 h; stronger effect = lower value; viability, % at 10 µM (by protocol); 86,000 compounds, 1.1% hits; AID 648, 2007;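 active = viability at or below 30%; inactive = viability above 30%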;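 also: 100% = median luminescence of DMSO-only cell control wells on each plate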
# Jurkat tox 60K: cytotoxicity toward Jurkat T cells, primary screen, cytotoxicity control, cell-based, Jurkat E6.1, 60K MLSMR library | Jurkat E6.1 viability, ATP luminescence, 48 h | inhibition, % at 4 µM | 56,000 compounds, 1.2% hits | AID 463, 2006;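 active = inhibition above the mean inhibition of all tested compounds plus 3 SD, cut at about 28% in these data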
# * hit, by the source's call; . = not tested or not shown. A selection: hits, their analogues and other compounds. The true share with any hit is near 6.4%.
SMILES,H69AR inhibit,Lung fibro prol,HUVEC inhibit,Jurkat tox 60K
O=C(Nc1ccccc1)N1CCC(c2nc(-c3ccc(S(=O)(=O)N4CCOCC4)cc3)no2)CC1,82,60,62,33*
Cc1ccc(N2C(=O)c3sc4nnc(C)c(=O)n4c3C2=O)cc1,105,100,92,.
O=P(CCC(F)(F)F)(CCC(F)(F)F)CCC(F)(F)F,101,102,105,.
CCOC(=O)c1c(C)oc2c1c(C(c1cccnc1)N1CCN(C)CC1)c(O)c1ccccc12 (configuration not stated),2.1*,51,8.4*,6
O=C(COc1ccccc1Br)N1CCN(c2ccccc2)CC1,90,99,101,.
CCOC(=O)c1cnc(-n2nc(C)cc2C)nc1N1CCOCC1,98,92,98,-5
O=[N+]([O-])c1ccc(Sc2nnnn2-c2ccccc2)c(Cl)c1,5.1*,44*,51,.
CCCCNC(=O)NC1(C(F)(F)F)Oc2ccccc2O1,22*,93,64,.
CCN(CC)C(=O)N1CCC(NC(=O)c2ccccc2)CC1,84,92,98,2
CC(C)c1nc(SCC(=O)NCc2ccc3c(c2)OCO3)c2c(=O)n(C)c(=O)n(C)c2n1,75,87,59,-4
O=C(O)c1cc2ccc3ccccc3c2oc1=O,122,99,109,.
O=C(CSc1nnc(-c2ccccc2)o1)OCc1ccccc1,.,.,.,-6
COc1ccc(N2CCN(CCCNS(=O)(=O)c3c(C)noc3/C=C/N(C)C)CC2)cc1,104,90,80,10
CC(C)CCN(C(=O)Nc1ccccc1)C(C)c1cccs1 (configuration not stated),98,91,94,.
CCOc1cc(-c2cc(-c3ccccc3)nc(N)c2C#N)ccc1O,23*,82,53,.
Nc1c(Br)cc(Br)c(N2CCCC2=O)c1Br,80,89,86,-2
O=S(=O)(CCSc1nc2ccccc2s1)c1nc2ccccc2s1,1.5*,35*,14*,.
COc1cc(CNc2ccccc2SC)ccc1O,27*,.,88,-1
FC(F)(F)COc1nc(N2CCOCC2)nc(N(c2ccccc2)c2ccccc2)n1,40*,94,92,.
COc1ccccc1-n1cnnc1SCC(=O)Nc1nc(C)c(Cl)cc1Cl,86,100,94,.
O=C(CNc1cccc2ccccc12)N/N=C/C(Br)=C/c1ccccc1,25*,81,47,.
COc1ccccc1N1CCN(C(=O)c2ccc(S(=O)(=O)N3CCCCCC3)cc2)CC1,89,95,87,9
O=C(NCC12CC3CC(CC(C3)C1)C2)c1cc2n(n1)C(C(F)(F)F)CC(c1ccco1)N2 (configuration not stated),34*,78,55,3
C=CCOC(=O)C1=C(C)NC(SC)=C(C#N)C1c1cccs1 (configuration not stated),20*,65,55,.
O=C(CN1CCN(CC(=O)Nc2ccccc2C(F)(F)F)CC1)Nc1ccccc1F,90,107,118,-2
SMILES,H69AR inhibit,Lung fibro prol,HUVEC inhibit,Jurkat tox 60K
O=c1c2c(nc3c(-c4ccc(Cl)cc4)c[nH]n13)CCCC2,20*,60,58,5
CC(=O)/C=C1/SC(CC(=O)O)C(=O)N1c1ccccc1 (configuration not stated),82,113,95,.
COc1ccc(Cn2cc3c(-c4ccc(F)cc4)nnc-3c3cc(OC)c(OC)cc32)cc1,1.3*,2.2*,2.3*,.
Nc1c(C(=O)NCCN2CCOCC2)c2nc3ccccc3nc2n1-c1ccccc1,36*,98,96,-1
COc1ccc(NC(=O)/C(Cl)=C(/Cl)S(=O)(=O)Cc2ccc(C)cc2)cn1,94,2.3*,5.4*,.
Cc1c(NC(=O)COc2ncnc3ccccc23)c(=O)n(-c2ccccc2)n1C,96,98,86,-6
O=[N+]([O-])c1cnccc1Nc1cccc(F)c1,86,93,86,.
CN1/C(=C/C(=O)c2nc(S(C)(=O)=O)ncc2Cl)C(C)(C)c2ccccc21,0.6*,19*,24,102*
Oc1cc(Cc2ccccc2)cnc1CN1CCCCC1,94,105,112,-3
Cc1cnc(NC(=O)c2c(O)c3cccc4c3n(c2=O)CCC4)s1,5.7*,97,89,-10

# Assay outcomes (PubChem BioAssay)
